According to publication PMC3319382 (Bioorganic & medicinal chemistry, 2011):
Entries after “also recorded” stand apart in the source; their conditions may differ.

Assays:
[1] = molecular target: Ras Converting Enzyme 1 (Rce1p), HA-epitope tagged, yeast (S. cerevisiae) (UniProt Q03530); test: cross-linking
yeast Rce1p [2] = molecular target: T1, yeast Rce1p (Saccharomyces cerevisiae, UniProt Q03530); details: ref [12], [13]; cited from earlier work
T1 sequence (Q03530 1-315): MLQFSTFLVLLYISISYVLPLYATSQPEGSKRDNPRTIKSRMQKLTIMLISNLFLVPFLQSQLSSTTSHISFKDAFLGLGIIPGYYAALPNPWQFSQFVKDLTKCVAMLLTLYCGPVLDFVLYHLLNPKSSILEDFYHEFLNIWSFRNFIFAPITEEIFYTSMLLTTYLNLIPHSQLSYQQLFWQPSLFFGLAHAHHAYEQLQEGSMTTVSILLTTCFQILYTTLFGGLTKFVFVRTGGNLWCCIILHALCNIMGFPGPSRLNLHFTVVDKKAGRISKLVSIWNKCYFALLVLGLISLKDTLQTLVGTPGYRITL

yeast Rce1p [3] = molecular target: T1, yeast Rce1p; test: fluorescence-based CAAX proteolysis kinetic assay; type: biochemical
Method in brief: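 Enzyme source was carbonate-washed membranes from S. cerevisiae overexpressing yeast Rce1p as sole CAAX protease, diluted in 100 mM Hepes pH 7.5, 5 mM MgCl2 and preincubated 10 min at 30 °C. The final mix held 0.25 mg/mL membrane protein and a 10-point substrate series (0–45 or 0–50 μM) in triplicate wells. Read at 340/420 nm every 30–60 s for 1 h at 30 °C. Product was quantified against trypsin-cleaved standard curves.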

## Peptide 9, Biotin-K(Dde)KSKTKC(C10BP)K(Dnp)IM
[1]
  fold labeling efficiency against probe 8 (fold less than 8): 4

## Peptide 2, Abz-KSKTKC(farnesyl)K(Dnp)IM, internally quenched fluorogenic farnesylated substrate based on the K-Ras4b C-terminal sequence
[1]
  percent labeling of Rce1p by 14 (15 μM) left with 50 μM 2: 84%
  percent labeling of Rce1p by 14 (15 μM) left with 100 μM 2: 7%

## c1cnc2c(c1)ccc1cccnc12 [1,10-phenanthroline]
Yeast Rce1p [2]
  inhibition of yeast Rce1p: inhibited

## Abz-KSKTKC(C10BP)K(Dnp)IM [Peptide 6]
Yeast Rce1p [3]; Rce1p-enriched membranes 0.25 mg/mL, pH 7.5, 30 °C, Hill Equation fit, n=5
  h (Hill coefficient): 1.8
Yeast Rce1p [3]; Rce1p-enriched membranes 0.25 mg/mL, pH 7.5, 30 °C, n=5
  Vmax/KM: 8.9×10^−5 L/min/mg protein
Yeast Rce1p [3]; compared with 2
  efficiency (Vmax/KM) of Rce1p processing, fold lower than 2: 10 -fold
  maximal processing rate (Vmax), fold less than 2: approximately 7 -fold
Yeast Rce1p [3]; compared with 4
  efficiency (Vmax/KM) of Rce1p processing compared with 4: approximately double that of 4; also recorded: increased approximately two-fold
  maximal processing rate (Vmax), fold greater than 4: 9 -fold
Yeast Rce1p [3]; fluorescence-based kinetic evaluation
  Rce1p substrate: could serve as a substrate for Rce1p
Yeast Rce1p [3]; from KM, compared with 4
  binding affinity, fold less than that of 4: 4 -fold

## [Zn] [zinc]
Yeast Rce1p [2]
  inhibition of yeast Rce1p: inhibited
